Measurements taken from ChEMBL document CHEMBL4007396, “New diphenylmethane derivatives as peroxisome proliferator-activated receptor alpha/gamma dual agonists endowed with anti-proliferative effects and mitochondrial activity” (Eur J Med Chem, 2017).
The source made the active and inactive calls. The rule behind the calls is not given here.

Tests used:
[1] = target: T1, Peroxisome proliferator-activated receptor alpha (Homo sapiens, UniProt Q07869); assay: Binding affinity to PPARalpha (unknown origin) assessed as thermodynamic dissociation constant by SPR assay; conditions: read-out: Kd
T1 sequence (Q07869 whole entry): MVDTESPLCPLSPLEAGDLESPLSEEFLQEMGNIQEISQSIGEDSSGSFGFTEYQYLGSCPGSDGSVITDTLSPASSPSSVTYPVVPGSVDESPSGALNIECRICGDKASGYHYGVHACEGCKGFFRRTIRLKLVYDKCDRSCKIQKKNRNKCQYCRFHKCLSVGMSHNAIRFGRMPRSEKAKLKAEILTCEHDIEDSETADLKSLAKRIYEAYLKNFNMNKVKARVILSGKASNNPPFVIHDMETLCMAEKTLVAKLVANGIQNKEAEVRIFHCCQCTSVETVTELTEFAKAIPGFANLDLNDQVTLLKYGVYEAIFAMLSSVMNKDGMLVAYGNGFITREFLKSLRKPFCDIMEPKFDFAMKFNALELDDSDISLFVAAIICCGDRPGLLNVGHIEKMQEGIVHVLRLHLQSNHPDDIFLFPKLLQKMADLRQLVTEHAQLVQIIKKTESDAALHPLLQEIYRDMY

[2] = target: T2, Peroxisome proliferator-activated receptor gamma (Homo sapiens, UniProt P37231); assay: Binding affinity to PPARgamma (unknown origin) assessed as thermodynamic dissociation constant by SPR assay; conditions: read-out: Kd
T2 sequence (P37231 whole entry): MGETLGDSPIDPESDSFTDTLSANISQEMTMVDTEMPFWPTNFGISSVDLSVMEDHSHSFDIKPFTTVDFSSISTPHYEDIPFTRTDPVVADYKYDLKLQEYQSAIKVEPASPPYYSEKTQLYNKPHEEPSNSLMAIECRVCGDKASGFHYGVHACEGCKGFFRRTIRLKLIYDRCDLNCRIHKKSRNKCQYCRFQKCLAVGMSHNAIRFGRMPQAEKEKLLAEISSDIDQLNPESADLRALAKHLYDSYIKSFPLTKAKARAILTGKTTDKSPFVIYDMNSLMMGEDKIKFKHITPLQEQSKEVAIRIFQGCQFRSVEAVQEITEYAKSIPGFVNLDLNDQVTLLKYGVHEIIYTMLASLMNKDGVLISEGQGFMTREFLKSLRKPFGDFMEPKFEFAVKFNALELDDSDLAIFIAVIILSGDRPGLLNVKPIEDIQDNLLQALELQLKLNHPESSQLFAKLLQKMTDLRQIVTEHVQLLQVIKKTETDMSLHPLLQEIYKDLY

[3] = target: T3, Peroxisome proliferator-activated receptor delta (Homo sapiens, UniProt Q03181); assay: Binding affinity to PPARdelta (unknown origin) assessed as thermodynamic dissociation constant by SPR assay
T3 sequence (Q03181 whole entry): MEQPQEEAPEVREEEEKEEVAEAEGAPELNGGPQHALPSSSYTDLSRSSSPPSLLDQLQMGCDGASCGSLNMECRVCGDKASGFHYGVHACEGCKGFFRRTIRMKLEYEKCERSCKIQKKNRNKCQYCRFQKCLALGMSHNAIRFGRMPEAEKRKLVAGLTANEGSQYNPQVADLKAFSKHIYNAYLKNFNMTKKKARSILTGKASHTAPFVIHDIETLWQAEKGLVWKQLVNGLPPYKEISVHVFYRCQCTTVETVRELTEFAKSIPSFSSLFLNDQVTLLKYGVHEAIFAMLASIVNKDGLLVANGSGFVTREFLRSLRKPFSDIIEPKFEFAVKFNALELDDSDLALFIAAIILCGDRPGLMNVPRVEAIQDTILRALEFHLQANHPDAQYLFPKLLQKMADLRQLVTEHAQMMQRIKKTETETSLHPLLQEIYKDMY

[4] = target: T1, Peroxisome proliferator-activated receptor alpha; assay: Transactivation of GAL4-fused human PPARalpa LBD expressed in human HepG2 cells after 20 hrs by luciferase reporter gene assay; format: cell-based
[5] = target: T4, Peroxisome proliferator-activated receptor gamma (Homo sapiens) (UniProt P37231); assay: Agonist activity at PPARgamma in human HT-29 cells assessed as upregulation of p21waf1/cip1 protein expression at 10 uM after 48 hrs by Western blot method; format: cell-based
T4 sequence (whole entry): T2 sequence (P37231 whole entry)
How it was run: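 HT-29 or HEK293T cells in DMEM/10% FBS treated 48 h with 10 μM compound (DMSO vehicle, final below 0.1%). RIPA lysates (with protease inhibitors), 80 μg protein per lane immunoblotted for p21waf1/cip1 with β-actin loading control; densitometric p21/β-actin ratio, mean ± SD of at least three independent experiments.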

[6] = target: T4, Peroxisome proliferator-activated receptor gamma (Homo sapiens); assay: Agonist activity at PPARgamma in human HT-29 cells harboring APC mutant assessed as inhibition of Wnt/beta-catenin signaling pathway by measuring decrease in c-Myc level at 10 uM treated for 24 hrs by Western blot method; format: cell-based
How it was run: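 RIPA lysates, 80 μg protein immunoblotted for c-Myc with β-actin loading control; c-Myc/β-actin densitometry, mean ± SD of at least three independent experiments.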

[7] = target: T5, Peroxisome proliferator-activated receptor alpha (Homo sapiens) (UniProt Q07869); assay: Agonist activity at PPARalpha in human HepG2 cells assessed as increase in CAC mRNA level at 1 uM after 24 hrs by RT-PCR method; format: cell-based
T5 sequence (whole entry): T1 sequence (Q07869 whole entry)
How it was run: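 Serum-free HepG2 exposed 24 h to 1 μM test agent (Wy-14,643 reference at 50 μM). RNA extracted from 1x10⁶ cells; TaqMan real-time RT-PCR for CAC, CPT1 or PPARα, normalized to β-actin. Mean ± SD of three independent duplicate experiments; one-way ANOVA with Bonferroni test.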

[8] = target: T5, Peroxisome proliferator-activated receptor alpha (Homo sapiens); assay: Agonist activity at PPARalpha in human HepG2 cells assessed as increase in CPT1 protein expression level at 1 uM after 48 hrs by Western blot method; format: cell-based
How it was run: (§1)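 HepG2 serum-depleted 24 h, then treated 48 h with 1 μM compound (Wy-14,643 at 50 μM as reference). Nitrocellulose immunoblots probed for CAC, CPT1 or PPARα with β-actin loading control, chemiluminescent detection; band densitometry expressed as fold change versus untreated cells; three independent experiments.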

[9] = target: T5, Peroxisome proliferator-activated receptor alpha (Homo sapiens); assay: Agonist activity at PPARalpha assessed as induction of positive regulatory loop based receptor transcriptional activation by measuring upregulation of PPARalpha protein expression level in human HepG2 cells at 1 uM after 48 hrs by Western blot method; format: cell-based; how it was run: as §1
[10] = target: T2, Peroxisome proliferator-activated receptor gamma; assay: Binding affinity to PPARgamma (unknown origin) assessed as kinetic dissociation constant by SPR assay
[11] = target: T3, Peroxisome proliferator-activated receptor delta; assay: Binding affinity to PPARdelta (unknown origin) assessed as kinetic dissociation constant by SPR assay
HT-29 [12] = assay: Growth inhibition of human HT-29 cells assessed as cell vitality at 5 uM up to 72 hrs by hemocytometry relative to control; format: functional; set-up: scale not given: the % may be the effect or the level left
How it was run: (§2)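 Exponentially growing HT-29 colon adenocarcinoma cells (D-MEM, 10% FBS, 37 °C, 5% CO2) exposed to vehicle (DMSO, final <0.1%) or 1, 5 and 10 μM compound in 10% FBS medium for 24, 48 and 72 hs; cells washed, trypsinized and counted by Bürker hemocytometer, three counts per well. Viability relative to vehicle; mean ± SD of three independent experiments in duplicate.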

HT-29 [13] = assay: Growth inhibition of human HT-29 cells assessed as cell vitality at 10 uM after 48 hrs by hemocytometry relative to control; format: functional; set-up: scale not given: the % may be the effect or the level left; how it was run: as §2

SMILES | Kd [1] [nM] | Kd [2] [nM] | Kd [3] | EC50 [4] [nM] | Activity [5] | Activity [6] | Activity [7] | Activity [8] | Activity [9] | Kd [10] [s⁻¹] | Kd [11] | Activity (HT-29 [12]) [%] | Activity (HT-29 [13]) [%]
C[C@@H](Oc1ccc(Cc2ccc(OCc3coc(-c4ccccc4)n3)cc2)cc1)C(=O)O | 0.86 | 3.7 | Not Active | 42 | Active | Active | Active | Active | Active | 0.095 | Not Active |  | 
C[C@H](Oc1ccc(Cc2ccc(OCc3coc(-c4ccccc4)n3)cc2)cc1)C(=O)O | 0.75 | 4.9 | Not Active | 46 | Active | Active | Active | Active | Active | 0.099 | Not Active | 45 | 40
